Test results as given in ChEMBL document CHEMBL1145462, “In vivo pharmacodynamic activity of the glycopeptide dalbavancin” (Antimicrob Agents Chemother, 2007).
Converted amounts (≈) assume the structure as drawn.

Tests used:
Type in all cases: functional
Staphylococcus aureus [1] = assay: Antibacterial activity against Staphylococcus aureus Smith by microdilution method
Summary of the method: (§1)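 MICs in duplicate on at least two occasions by standard CLSI broth microdilution; S. aureus grown and quantified in Mueller-Hinton broth/agar.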

Staphylococcus aureus [2] = assay: Antibacterial activity against Staphylococcus aureus ATCC 25923 by microdilution method
Summary of the method: (§2)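 MIC and MBC were determined by CLSI broth microdilution, in duplicate on at least two occasions. Staphylococci were grown in Mueller-Hinton broth and agar; pneumococci were plated on sheep blood agar.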

Staphylococcus aureus [3] = assay: Antibacterial activity against Staphylococcus aureus 307109 by microdilution method; summary of the method: as §2
Staphylococcus aureus [4] = assay: Antibacterial activity against Staphylococcus aureus 31005 by microdilution method; summary of the method: as §2
Staphylococcus aureus [5] = assay: Antibacterial activity against Staphylococcus aureus 33591 by microdilution method; summary of the method: as §1

Compound: COc1cccc(OC)c1C(=O)N[C@@H]1C(=O)N2[C@@H]1SC(C)(C)[C@@H]2C(=O)O [METHICILLIN]
- MIC (Staphylococcus aureus [1]): 0.12 µg/mL (≈ 0.315 µM)
- MIC (Staphylococcus aureus [2]): 0.12 µg/mL (≈ 0.315 µM)
- MIC (Staphylococcus aureus [3]): > 8 µg/mL
- MIC (Staphylococcus aureus [4]): 0.12 µg/mL (≈ 0.315 µM)
- MIC (Staphylococcus aureus [5]): > 8 µg/mL
